# CHO parental Ca – ATP-evoked calcium signal inhibitors, parental CHO, primary screen, counter-screen for OX1R antagonist project, cell-based, fluorescence, Fluo-8 calcium dye | parental CHO-K1, ATP-induced calcium, Fluo-8 fluorescence | inhibition, % at 5.6 µM | 330,000 tested, 0.63% active | AID 463079, 2010;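 active = inhibition above that plate's mean sample inhibition plus 3 SD, cut at about 26% in these data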;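 note: 0% = ATP-challenged DMSO wells and 100% = DMSO wells without ATP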
#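 Test system: untransfected parental CHO cell line; also added: ATP stimulus; dosing: 5.6 µM, single dose; signal: calcium-sensitive Fluo-8 fluorescence; measure: percent inhibition of ATP-evoked calcium rise, normalized to controls; benchmarks: low control ATP plus DMSO, high control DMSO only; replication: one well per compound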
# NTR1 ag – agonists of human NTR1, primary screen, imaging, U2OS cells, beta-arrestin-GFP, high content. activation, % at 20 µM. NTR1-U2OS beta-arrestin-GFP spot imaging, agonist mode. 330,000 tested, 0.17% active;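 active = activation at or above 40% of the spot to cytoplasm intensity ratio, with at least 20 cells analyzed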;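 note: 0% = DMSO without peptide and 100% = 100 nM NTR1 peptide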
# Target sequence (P30989 whole entry, looked up): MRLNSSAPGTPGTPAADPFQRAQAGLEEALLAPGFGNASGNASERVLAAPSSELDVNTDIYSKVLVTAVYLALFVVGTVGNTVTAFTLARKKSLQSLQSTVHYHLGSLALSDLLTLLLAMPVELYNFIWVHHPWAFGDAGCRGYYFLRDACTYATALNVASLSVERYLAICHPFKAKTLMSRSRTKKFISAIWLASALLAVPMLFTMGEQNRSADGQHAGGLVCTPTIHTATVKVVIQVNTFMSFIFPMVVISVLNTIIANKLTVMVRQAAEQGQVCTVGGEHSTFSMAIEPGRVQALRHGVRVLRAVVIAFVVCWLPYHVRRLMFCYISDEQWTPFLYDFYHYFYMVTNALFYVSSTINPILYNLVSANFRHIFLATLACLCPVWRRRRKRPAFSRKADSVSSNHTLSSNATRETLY
# TAAR1 antag – human TAAR1 antagonists, primary screen, Fluo-8 calcium fluorescence, CHO RD-HGA16 cells; Trace amine-associated receptor 1 (Homo sapiens), Q96RJ0; antagonist; inhibition, % at 3 µM; 360,000 tested, 1.5% active; AID 624466, 2012;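 active = inhibition above a per-plate cutoff, the mean inhibition of test compounds on that plate plus 3 SD, cut at about 49% in these data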;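 note: 0% = DMSO plus EC80 beta-PEA response and 100% = DMSO alone without agonist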
# Target sequence (Q96RJ0 whole entry, looked up): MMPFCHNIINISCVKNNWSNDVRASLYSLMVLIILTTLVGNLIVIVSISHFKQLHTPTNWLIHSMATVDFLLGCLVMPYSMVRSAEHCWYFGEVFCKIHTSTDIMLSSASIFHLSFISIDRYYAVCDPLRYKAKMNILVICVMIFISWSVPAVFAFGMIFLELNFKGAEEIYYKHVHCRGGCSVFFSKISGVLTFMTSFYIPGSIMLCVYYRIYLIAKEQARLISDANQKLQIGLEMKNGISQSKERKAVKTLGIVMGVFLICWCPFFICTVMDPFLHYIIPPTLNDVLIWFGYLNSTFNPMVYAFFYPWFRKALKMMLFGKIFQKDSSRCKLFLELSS
#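 System: RD-HGA16 CHO cells with stable hTAAR1 and Gα16 | Probe or stimulus: EC80 β-phenethylamine stimulus | Dosing: 3 µM, single point | Times: Dye loading 75 min at 37 °C, then 30 min room temperature | Measured by: Fluo-8 calcium-sensitive fluorescence | Read-out basis: % inhibition of agonist calcium response | Replicates: n of 1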
# OX1R antag-1 – antagonists of human orexin 1 receptor (OX1R); AID 485270, 2010; inhibition, % at 6.6 µM; 330,000 tested, 1.8% active; OX1R-expressing cells, FRET antagonist read-out; Orexin/Hypocretin receptor type 1 (Homo sapiens), O43613; in the data active = inhibition mostly above about 38%, no sharp cut-off; inactive = mostly below about 40%;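 note: 0% = agonist challenge alone and 100% = reference antagonist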
# TAAR1 ag – human TAAR1 agonists, primary screen, Fluo-8 calcium fluorescence, CHO RD-HGA16 cells; Trace amine-associated receptor 1 (Homo sapiens), Q96RJ0; 360,000 tested, 0.99% active; vehicle wells 0%, saturating PEA agonist 100%; activation, % at 3 µM;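 active = activation above the mean activation of all test compounds in the run plus 3 SD, cut at about 38% in these data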
#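 Signal – calcium-sensitive Fluo-8 signal, excitation 470-495, emission 515-575 nm · System – RD-HGA16 (CHO) cells co-expressing Gα16 and hTAAR1 · Incubation – 17-24 h seeding, 75 min 37 °C dye, 30 min RT · Compound dosing – 3 µM single concentration · Repeats – no replicates (n 1)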
# OX1R antag-2 – OX1R (HCRTR1) antagonists, primary screen, fluorescence, CHO/OX1R cells, Fluo-8 calcium, orexin A. Orexin/Hypocretin receptor type 1 (Homo sapiens), O43613. Fluo-8 calcium fluorescence. inhibition, % at 5 µM. 330,000 tested, 0.43% active. AID 434989, 2010;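 active = inhibition above its plate's threshold, mean inhibition of all tested compounds on the plate plus 3 SD, cut at about 37% in these data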;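 note: 0% = orexin A challenge wells and 100% = SB-334867-A antagonist wells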
# * = called active by the depositor; nt = no result given. Sampled rows, rich in hits. Any-hit rate of the full collection: about 4%.
SMILES,CHO parental Ca,NTR1 ag,TAAR1 antag,OX1R antag-1,TAAR1 ag,OX1R antag-2
COc1cccc2c3c(c(C)nc12)CCN3c1ccccc1,8.0,6.7,-19.6,63.8*,8.3,-11.0
C[C@@H](NC(=O)[C@@H]1CCCN1C(=O)[C@@H]1CCCN1C(=O)c1cccc2ccccc12)c1ccccc1,nt,nt,-22.1,nt,1.6,nt
Cc1ccccc1C(=O)Nc1ccnn1C1CCN(C(=O)c2ccoc2)CC1,-5.0,1.5,-2.1,21.4,0.6,-10.3
O=C(COc1cccc(NC(=O)c2cccc([N+](=O)[O-])c2)c1)c1ccc(Br)cc1,9.1,1.7,83.3*,53.6,18.9,21.3
Cc1cc(C)c2cc(C#N)c(SCC(=O)Nc3cc(C)on3)nc2c1,-11.6,-1.3,-3.6,16.9,-2.5,-14.4
COc1ccccc1NC(=O)Nc1nc(CC(=O)NCc2cccnc2)cs1,-23.4,-0.1,15.7,0.7,1.3,-31.1
O=C(CNC(=O)c1cccs1)c1ccc([N+](=O)[O-])cc1,-7.6,-0.8,-4.5,59.2*,-0.4,0.2
O=S1c2ccccc2Oc2ccccc21,nt,nt,5.4,nt,0.0,nt
CCOC(=O)CCNC(=O)N1CCCC(N2CCN(c3ccc(OC)cc3)CC2)C1 (stereo not given),-6.0,-0.7,-4.0,-8.1,0.6,-19.8
COC(=O)c1cc2c(c3c4ccccc4n(S(=O)(=O)c4ccc(OC)cc4)c13)C(=O)N(Cc1ccc(C(F)(F)F)cc1)C2,nt,nt,-18.2,nt,-0.6,nt
CC(=O)n1c2ccccc2c2c1c1ccccc1n2C,-20.1,1.9,9.2,60.9*,2.1,-0.5
CCOc1cc(/C=C2\CCCc3c2nc2ccccc2c3C(=O)O)ccc1OC,29.3,-0.8,14.8,133.2*,59.0*,31.8
Cc1ccc2oc(C(=O)Nc3ccc(S(=O)(=O)Nc4ncccn4)cc3)c(C)c2c1,1.1,-0.6,8.5,13.5,0.7,-17.4
COc1ccccc1Cc1c(-c2ccc(F)cc2)nc2c3ccccc3ccn12,nt,nt,-1.8,nt,-1.0,nt
Cc1nc2ccc(NS(=O)(=O)c3ccc(C)c(C)c3)cc2s1,55.5*,2.0,11.8,37.4,19.0,32.3
COc1cc(CNCCc2c[nH]c3ccccc23)ccc1OCc1ccccc1F,6.3,5.9,-15.9,7.1,9.3,12.3
O=C(Nc1ccc(CN2CCOCC2)cc1)c1ccc2ccccc2c1,-13.2,1.5,11.2,1.3,5.9,-22.3
CC(C)N(Cc1nc(-c2ccccc2)no1)C(=O)c1ccc(Cl)cc1,-1.3,-1.0,-24.3,23.4,-0.4,-10.7
CSc1nc(O)c(C(c2ccc(F)cc2)c2c(O)nc(SC)[nH]c2=O)c(=O)[nH]1,-5.4,-0.5,-34.4,3.8,1.1,-7.2
CCOC(=O)Cn1c(-c2ccccc2)nc2ccccc2c1=O,-29.3,3.1,10.7,74.8*,19.8,14.8
O=C(Cn1ccc2ccccc2c1=O)NCCC(=O)Nc1cccc(Cl)c1,-20.1,-0.9,nt,7.2,nt,-11.9
Clc1ccc2[nH]c3c(NCC4CCCO4)ncnc3c2c1 (stereo not given),38.2*,8.6,53.9*,124.0*,15.0,39.5
CC(C)NS(=O)(=O)c1cccc2nsnc12,-3.7,1.7,-10.9,71.8*,2.7,-7.0
CCOC(=O)CN1CCCc2nc(C)c(C)cc21,nt,nt,-9.1,nt,1.1,nt
O=C(CNC(=O)c1ccccc1)N/N=C/C=C/c1ccccc1,-0.5,0.5,20.8,5.1,42.0*,-15.2
SMILES,CHO parental Ca,NTR1 ag,TAAR1 antag,OX1R antag-1,TAAR1 ag,OX1R antag-2
c1ccc(-n2ncc3c(NCC4CCCO4)ncnc32)cc1 (stereo not given),6.3,-1.5,8.9,28.6,8.8,-23.5
COc1ccc(C2=Nn3c(nnc3-c3ccccc3F)SC2)cc1OCC1CC1,-20.6,11.4,52.4*,23.3,3.6,0.4
Cn1cccc1/C=N/NC(=O)c1sc2ccccc2c1Cl,-24.5,0.4,-7.7,73.7*,2.0,4.8
C=CCN=C1NC(CCc2ccccc2)C(C(=O)OC)=C(C)N1Cc1cccc(C(F)(F)F)c1 (stereo not given),nt,nt,33.0,nt,25.3,nt
COc1ccccc1CNC(=O)C(NS(=O)(=O)c1cccc2nsnc12)C(C)C (stereo not given),-18.0,0.5,-21.5,76.2*,-1.4,-8.8
Cc1ccc(S(=O)(=O)N2CCCc3nc(-c4ccccc4)ccc32)cc1,nt,nt,-16.5,nt,-0.9,nt
O=C(OCc1nnc(-c2ccc([N+](=O)[O-])cc2)o1)C1CC(=O)N(CCc2ccccc2)C1 (stereo not given),-2.1,-0.4,4.0,59.5*,-3.8,-10.2
O=C(N[C@H](C(=O)N1CCC[C@H]1C(=O)NCc1ccccc1)C1CCCCC1)c1ccccc1,nt,nt,9.8,nt,-2.1,nt
Cc1cc(C)c(S(=O)(=O)NCCc2cc3ccc(C)c(C)c3[nH]c2=O)c(C)c1,-17.9,6.0,-14.5,5.8,-1.5,-0.7
Cc1ccc(-n2c(-c3ccc(Br)cc3)c[n+]3c2CCc2ccc4cccnc4c2-3)cc1,83.7*,nt,-1.9,11.0,17.5,90.2*
CCOC(=O)c1ccc(NC(=O)c2c(C)[nH]c(C(=O)OCC)c2C)cc1,-15.8,1.5,20.1,-3.1,5.5,-15.9
CC[C@H](C)[C@@H]1NC(=O)c2cc([N+](=O)[O-])cc(I)c2NCC[C@@H](C(N)=O)NC(=O)[C@H](CCCN=C(N)N)NC1=O,0.4,-2.1,2.1,22.7,18.4,-0.8
c1ccc(-c2cc3nc(NCc4cccs4)ccn3n2)cc1,nt,nt,-0.8,nt,4.5,nt
Cc1cc(C)c(S(=O)(=O)N2CCN(C(=O)c3cc(=O)[nH]c4ccccc34)CC2)c(C)c1,-17.8,5.0,51.6*,1.5,43.5*,-19.3
CC(C)(OC(=O)c1cccs1)c1cc2ccccc2c(=O)o1,-17.3,2.6,3.7,2.8,3.1,6.2
C=CC[C@@H](CC(=O)NCCO)C(=O)NCCOC(=O)[C@@H](CC=C)Cc1ccc(F)cc1,-8.3,-0.1,4.1,-4.1,0.9,-8.4
CC(=O)Nc1ccc(S(=O)(=O)NC2=NCN(c3ccc([N+](=O)[O-])cc3)CN2)cc1,0.4,-0.3,-2.4,13.3,2.9,-9.8
CCCCNc1c(-c2cccc(-c3ccc(OC)cc3)c2)nc2cc(C)ccn12,65.3*,33.4,54.9*,28.7,7.8,39.3
CC(C)(C)n1nnnc1C(c1cccs1)N(Cc1ccc(Cl)cc1)CC1CCCO1 (stereo not given),37.9*,3.1,-7.0,8.6,-0.9,-43.5
CC(C)(C)n1nc(C2CC2)c(Br)c1NC(=O)c1ccc(Cl)cc1,nt,nt,-10.1,nt,-0.8,nt
COCCCN(C(=O)C1=COCCO1)c1c(N)n(Cc2ccccc2)c(=O)[nH]c1=O,nt,nt,-14.1,nt,1.6,nt
OC1OC[C@@H](O)[C@H](O)[C@H]1O (stereo not given in full),-5.1,2.6,nt,8.0,nt,-0.1

# High-throughput results deposited in PubChem BioAssay by several laboratories.
